Data reported in ChEMBL document CHEMBL1150245, “1-Aryl-2-dimethylaminomethyl-2-propen-1-one hydrochlorides and related adducts: A quest for selective cytotoxicity for malignant cells” (Bioorg Med Chem, 2008).
pIC50: −log10 of the molar value. Activity calls are given as the source filed them. The calls are words filed in the database; no cut-off is given here.

Assays:
[1] = tested on: SR; assay: Cytotoxicity against human SR cells; type: cell-based
Procedure, shortened: (§1)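 Part of a human tumour cell line panel screen run by a literature procedure with compounds at 10−8–10−4 M. GI50 is the concentration giving 50% growth inhibition. Where 50% inhibition was not reached at 100 μM, 100 μM was used as the value.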

[2] = tested on: HSC-2; assay: Cytotoxicity against human HSC2 cells; type: functional
Procedure, shortened: (§2)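 CC50 is the concentration killing 50% of cells, tested up to a highest concentration of 400 μM. Each value is the average of two independent determinations.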

[3] = tested on: L1210; assay: Cytotoxicity against mouse L1210 cells after 48 hrs; conditions: L1210, 48 h
[4] = tested on: CCRF-CEM; assay: Cytotoxicity against human CCRF-CEM cells; type: functional, cell-based; procedure, shortened: as §1
[5] = Cytotoxicity against human Molt4/C8 cells after 72 hrs; type: functional, cell-based; conditions: MOLT-4, 72 h
Procedure, shortened: (§3)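 Human transformed T-lymphocytes exposed to a range of compound concentrations at 37 °C for 72 h. IC50 is the concentration giving 50% inhibition of cell growth.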

[6] = Cytotoxicity against human HGF cells; type: cell-based; procedure, shortened: as §2
[7] = tested on: HL-60; assay: Cytotoxicity against human HL60 cells; type: functional; procedure, shortened: as §2
[8] = tested on: K562; assay: Cytotoxicity against human K562 cells; type: functional, cell-based; procedure, shortened: as §1
[9] = tested on: CCRF-CEM; assay: Cytotoxicity against human CEM cells after 72 hrs; type: functional, cell-based; procedure, shortened: as §3
[10] = Cytotoxicity against human HPC cells; type: cell-based; procedure, shortened: as §2
[11] = Cytotoxicity against human HPLF cells; type: cell-based; procedure, shortened: as §2
[12] = tested on: HSC-4; assay: Cytotoxicity against human HSC4 cells; type: functional; procedure, shortened: as §2
[13] = tested on: RPMI-8226; assay: Cytotoxicity against human RPMI8226 cells; type: functional, cell-based; procedure, shortened: as §1
[14] = tested on: HSC-2; assay: Induction of apoptosis assessed as activation of caspase 3 activity in human HSC2 cells after 4 hrs; type: functional, cell-based
Procedure, shortened: (§4)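 Caspase activation measured in neoplastic cells seeded at 4 × 10^4 cells and incubated with compound for 4 h. Each value is the mean of two or three experiments.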

[15] = tested on: HL-60; assay: Induction of apoptosis assessed as activation of caspase 8 activity in human HL60 cells after 4 hrs; type: functional, cell-based; procedure, shortened: as §4
[16] = tested on: HL-60; assay: Induction of apoptosis in human HL60 cells after 6 hrs; type: functional, cell-based
Procedure, shortened: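 Apoptosis read out as DNA fragmentation. 5 × 10^5 cells were incubated for 6 h with 0.5, 1, 2, 4, 8 or 16 μM compound. DNA was run alongside a molecular weight marker and scored for an internucleosomal ladder versus a smear. The experiment was repeated.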

[17] = tested on: HL-60; assay: Induction of apoptosis assessed as activation of caspase 9 activity in human HL60 cells after 4 hrs; type: functional, cell-based; procedure, shortened: as §4
[18] = tested on: HL-60; assay: Induction of apoptosis assessed as activation of caspase 3 activity in human HL60 cells after 4 hrs; type: functional, cell-based; procedure, shortened: as §4
[19] = tested on: L1210; assay: Cytotoxicity against mouse L1210 cells after 72 hrs; type: functional, cell-based; conditions: L1210, 72 h

Structure (SMILES) | pIC50 [1] | CC50 [2] [µM] | pIC50 [3] | pIC50 [4] | pIC50 [5] | CC50 [6] [µM] | CC50 [7] [µM] | pIC50 [8] | pIC50 [9] | CC50 [10] [µM] | CC50 [11] [µM] | CC50 [12] [µM] | pIC50 [13] | Activity [14] | Activity [15] | Activity [16] | Activity [17] | Activity [18] | pIC50 [19]
CN(C)CC(CO)C(=O)c1ccc(Cl)cc1 (configuration not stated) | 6.20 | 6 | 4.66 | 6.49 | 4.51 | 5.8 | < 3.1 | 6.48 | 4.48 | 5.4 | 12 | 8 |  |  |  |  |  |  | 
N[C@@H](Cc1ccc(N(CCCl)CCCl)cc1)C(=O)O [MELPHALAN] |  | 35 |  | 5.21 |  | > 200 | 6 |  |  | > 200 | > 200 | 81 | 4.18 |  |  |  |  |  | 
C=C(CN(C)C)C(=O)c1ccc([N+](=O)[O-])cc1 |  | 8.2 | 5.06 |  | 5.05 | 19.3 | 1.6 |  | 5.10 | 30 | 26 | 19 |  |  |  |  |  |  | 
CN(C)CC(CSCCO)C(=O)c1ccc([N+](=O)[O-])cc1 (configuration not stated) | < 4.00 | 165 | < 3.30 | < 4.00 | < 3.30 | 390 | 353 | < 4.00 | < 3.30 | 400 | 400 | 264 | 4.42 |  |  |  |  |  | 
C=C(CN(C)C)C(=O)c1ccc(Cl)cc1 | 5.40 | 5.1 | 4.58 | 5.48 | 4.52 | 6.1 | < 3.1 | 5.46 | 4.49 | 6 | 9.2 | 6.4 |  |  |  |  |  |  | 
C=C(CN(C)C)C(=O)c1ccc(C)cc1 |  | 3.4 | 4.95 |  | 4.45 | 6.1 | 0.45 |  | 4.94 | 6.9 | 8.1 | 7.6 |  |  |  |  |  |  | 
C=C(CN(C)C)C(=O)c1ccc(OC)cc1 | 4.84 | 5.9 |  | 6.43 | 4.67 | 6.8 | < 3.4 | 5.98 | 4.97 | 5.1 | 9.2 | 6.1 | 4.67 | Active | Active | Active | Active | Active | 5.29
CN(C)CC(CO)C(=O)c1ccc([N+](=O)[O-])cc1 (configuration not stated) |  | 73 | 4.37 |  | 4.43 | 271 | 35 |  | 4.91 | 227 | 176 | 99 |  |  |  |  |  |  | 
Cc1ccc(C(=O)C(CO)CN(C)C)cc1 (configuration not stated) |  | 6.3 | 5.18 |  | 4.68 | 4.9 | < 3.1 |  | 5.09 | 5.7 | 9.8 | 5.8 |  |  |  |  |  |  | 
CN(C)CC(CO)C(=O)c1ccccc1 (configuration not stated) |  | 5.2 | 5.78 |  | 5.23 | 4.4 | 0.41 |  | 5.85 | 5.5 | 5.2 | 6.5 |  |  |  |  |  |  | 
COc1ccc(C(=O)C(CO)CN(C)C)cc1 (configuration not stated) |  | 2.5 | 5.80 |  | 5.31 | 4 | 0.46 | 6.31 | 5.94 | 5.3 | 4.9 | 5.2 | 4.70 |  |  |  |  |  | 
C=C(CN(C)C)C(=O)c1ccccc1 | 6.26 | 29 |  | 6.40 | 3.84 | 26 | 12 | 5.66 | 4.18 | 31 | 52 | 33 | 5.72 |  |  |  |  |  | 4.28
